Test results from ChEMBL document CHEMBL1121880, “Synthesis and antiviral activity of 5-[(cyanomethylene)oxy]-2'-deoxyuridine” (J Med Chem, 1981).
≈ marks a conversion by molar mass, not a printed value.

What was measured:
Assay type in all cases: functional, cell-based
Conditions in all cases: Oryctolagus cuniculus
[1] = tested on: PRK; assay: Concentration required to inhibit incorporation of [Me-3H]-dThd into DNA of primary rabbit kidney (PRK) cells by 50%
How it was run: (§1)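 Uninfected primary rabbit kidney cells; IC50 = concentration reducing incorporation of [Me-3H]dThd or [1',2'-3H]dUrd into host cell DNA by 50%.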

[2] = tested on: PRK; assay: Concentration required to reduce HSV-1(KOS) induced cytopathogenicity by 50%
How it was run: (§2)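 PRK cell cultures infected with 100 CCID50 HSV-1 (KOS), then given varying compound concentrations right after virus adsorption, without added nucleoside.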

[3] = tested on: PRK; assay: Concentration required to reduce HSV-1(KOS) induced cytopathogenicity by 50% was measured by the addition of [1,'2'-3H]dUrd
How it was run: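 HSV-1 (KOS) cytopathogenicity in PRK cells (100 CCID50 inoculum) with dThd or dUrd, unlabelled, added together with test compound at 100 μg/mL final, the highest level not itself inhibiting virus replication. CPE scored at 100% destruction in untreated infected controls; IC50 = concentration halving cytopathogenicity.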

[4] = tested on: PRK; assay: Concentration required to reduce HSV-1(KOS) induced cytopathogenicity by 50% was measured by the addition of [Me-3H]-dThd
[5] = tested on: PRK; assay: Concentration required to reduce HSV-2 induced cytopathogenicity by 50% in primary rabbit kidney (PRK) cells; 10-150
[6] = tested on: PRK; assay: Concentration required to reduce TK-HSV-1 (B2006) induced cytopathogenicity by 50% in primary rabbit kidney (PRK) cells
[7] = tested on: PRK; assay: Compound was evaluated for antiviral activity in rabbit kidney cells infected with vaccinia virus
[8] = tested on: PRK; assay: Concentration required to inhibit incorporation of [1,'2'-3H]dUrd into DNA of primary rabbit kidney (PRK) cells by 50%; how it was run: as §1
[9] = tested on: PRK; assay: Concentration required to reduce HSV-1 induced cytopathogenicity by 50% in primary rabbit kidney (PRK) cells; 2-4
[10] = tested on: PRK; assay: Concentration required to reduce HSV-1 induced cytopathogenicity by 50% in primary rabbit kidney (PRK) cells; 1-1.5
[11] = tested on: PRK; assay: Concentration required to reduce HSV-1(KOS) induced cytopathogenicity by 50% was measured; how it was run: as §2
[12] = tested on: PRK; assay: Concentration required to reduce HSV-2 induced cytopathogenicity by 50% in primary rabbit kidney (PRK) cells; 7-40
[13] = tested on: PRK; assay: Concentration required to reduce HSV-1(KOS) induced cytopathogenicity in primary Rabbit by 50%
How it was run: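 Confluent primary rabbit kidney cell cultures inoculated with 100 CCID50 HSV-1 (KOS); varying compound concentrations added immediately after virus adsorption. Cytopathogenicity scored once virus-infected untreated controls reached 100% cell destruction; IC50 = concentration reducing cytopathogenicity by 50%.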

[14] = tested on: PRK; assay: Concentration required to reduce HSV-1(KOS) induced cytopathogenicity primary rabbit kidney by 50% was measured by the addition of [1,'2'-3H]dUrd
[15] = tested on: PRK; assay: Concentration required to reduce HSV-1(KOS) induced cytopathogenicity primary rabbit kidney by 50% was measured by the addition of [Me-3H]-dThd
[16] = tested on: PRK; assay: Concentration required to reduce HSV-1 induced cytopathogenicity by 50% in primary rabbit kidney (PRK) cells
[17] = tested on: PRK; assay: Concentration required to reduce HSV-2 induced cytopathogenicity by 50% in primary rabbit kidney (PRK) cells; 0.2-0.4
[18] = tested on: PRK; assay: Concentration required to reduce HSV-1 induced cytopathogenicity by 50% in primary rabbit kidney (PRK) cells; 4-10
[19] = tested on: PRK; assay: Concentration required to reduce HSV-2 induced cytopathogenicity by 50% in primary rabbit kidney (PRK) cells; 2-4

| Structure (SMILES) | IC50 [1] [µg/mL] | IC50 [3] [µg/mL] | IC50 [4] [µg/mL] | IC50 [6] [µg/mL] | IC50 [7] [µg/mL] | IC50 [8] [µg/mL] | IC50 [11] [µg/mL] | other results |
| --- | --- | --- | --- | --- | --- | --- | --- | --- |
| N#CCOc1cn([C@H]2C[C@H](O)[C@@H](CO)O2)c(=O)[nH]c1=O | 400 (≈ 1410 µM) | > 400 | > 400 | > 400 | 150 (≈ 530 µM) | > 400 |  | IC50 [2]: 1.5 µg/mL (≈ 5.3 µM); IC50 [5]: 10 µg/mL (≈ 35.3 µM); IC50 [9]: 2 µg/mL (≈ 7.06 µM) |
| C#CCOc1cn([C@H]2C[C@H](O)[C@@H](CO)O2)c(=O)[nH]c1=O | 200 (≈ 709 µM) | 40 (≈ 142 µM) | 400 (≈ 1420 µM) | > 200 | 20 (≈ 70.9 µM) | 100 (≈ 354 µM) | 0.7 (≈ 2.48 µM) | IC50 [10]: 1 µg/mL (≈ 3.54 µM); IC50 [12]: 19 µg/mL (≈ 67.3 µM) |
| N#Cc1cn([C@H]2C[C@H](O)[C@@H](CO)O2)c(=O)[nH]c1=O | > 400 |  |  |  |  | 8 (≈ 31.6 µM) |  |  |
| O=c1[nH]c(=O)n([C@H]2C[C@H](O)[C@@H](CO)O2)cc1F [FLOXURIDINE] |  |  |  |  |  |  |  | IC50 [13]: 1 µg/mL (≈ 4.06 µM); IC50 [14]: 10 µg/mL (≈ 40.6 µM); IC50 [15]: > 400 µg/mL |
| O=c1[nH]c(=O)n([C@H]2C[C@H](O)[C@@H](CO)O2)cc1I [IDOXURIDINE] | 1 (≈ 2.82 µM) |  |  | 200 (≈ 565 µM) | 0.4 (≈ 1.13 µM) | 0.3 (≈ 0.847 µM) |  | IC50 [16]: 0.1 µg/mL (≈ 0.282 µM); IC50 [17]: 0.2 µg/mL (≈ 0.565 µM) |
| Nc1ncnc2c1ncn2[C@@H]1O[C@H](CO)[C@@H](O)[C@@H]1O [VIDARABINE] | 20 (≈ 74.8 µM) | 1 (≈ 3.74 µM) | 1 (≈ 3.74 µM) | 10 (≈ 37.4 µM) | 0.4 (≈ 1.5 µM) | 10 (≈ 37.4 µM) | 4 (≈ 15 µM) | IC50 [18]: 7 µg/mL (≈ 26.2 µM); IC50 [19]: 3 µg/mL (≈ 11.2 µM) |
